Assay results reported in ChEMBL document CHEMBL1123041, “Synthesis of new bis(aminoethanethiol) (BAT) derivatives: possible ligands for 99mTc brain imaging agents” (J Med Chem, 1985).

Assays:
[1] = test system: Rattus norvegicus; assay: Biodistribution in Sprague-Dawley rat heart 2 minutes after intravenous administration, [99mTc]/[125I] IAP ratio); assay type: ADME, organism-based; conditions: in vivo
How it was run: (§1)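 99mTc complex and [125I]iodoantipyrine were co-injected iv into rats. Rats were killed by cardiectomy at 2 or 15 min, and organs were excised, weighed and gamma-counted in two channels with spillover correction. The ratio is 99mTc percent dose divided by 125I percent dose in the same organ, averaged over three rats. Radiochemical purity of the complexes was >95% by reversed-phase HPLC.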

[2] = test system: Rattus norvegicus; assay: Biodistribution in Sprague-Dawley rat heart 15 minutes after intravenous administration, [99mTc]/[125I] IAP ratio); assay type: ADME, organism-based; conditions: in vivo, 0.25 h; how it was run: as §1
[3] = test system: Rattus norvegicus; assay: Biodistribution in Sprague-Dawley rat skin 2 minutes after intravenous administration, [99mTc]/[125I] IAP ratio); assay type: ADME, organism-based, Zone of skin; conditions: in vivo; how it was run: as §1
[4] = test system: Rattus norvegicus; assay: Biodistribution in Sprague-Dawley rat blood 2 minutes after intravenous administration, [99mTc]/[125I] IAP ratio); assay type: ADME, organism-based; conditions: in vivo; how it was run: as §1
[5] = test system: Rattus norvegicus; assay: Biodistribution in Sprague-Dawley rat stomach 2 minutes after intravenous administration, [99mTc]/[125I] IAP ratio); assay type: ADME, organism-based; conditions: in vivo; how it was run: as §1
[6] = Partition coefficient was determined at pH 7.0.; assay type: ADME; conditions: octanol/water
How it was run: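 99mTc-labelled BAT complex shaken with 3 g each of 1-octanol and 0.1 M phosphate buffer (pH 7.0), vortexed 3 min at room temperature, centrifuged 5 min. Two 0.5 g samples per layer counted in a well counter; PC = cpm/g octanol over cpm/g buffer. Octanol layer repartitioned until values were consistent; usually repeated three times.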

[7] = test system: Rattus norvegicus; assay: Biodistribution in Sprague-Dawley rat blood 15 minutes after intravenous administration, [99mTc]/[125I] IAP ratio); assay type: ADME, organism-based; conditions: in vivo, 0.25 h; how it was run: as §1
[8] = test system: Rattus norvegicus; assay: Biodistribution in Sprague-Dawley rat small intestine 2 minutes after intravenous administration, [99mTc]/[125I] IAP ratio); assay type: ADME, organism-based; conditions: in vivo; how it was run: as §1
[9] = test system: Rattus norvegicus; assay: Biodistribution in Sprague-Dawley rat spleen 2 minutes after intravenous administration, [99mTc]/[125I] IAP ratio); assay type: ADME, organism-based; conditions: in vivo; how it was run: as §1
[10] = test system: Rattus norvegicus; assay: Biodistribution in Sprague-Dawley rat liver 2 minutes after intravenous administration, [99mTc]/[125I] IAP ratio); assay type: ADME, organism-based; conditions: in vivo; how it was run: as §1
[11] = test system: Rattus norvegicus; assay: Biodistribution in Sprague-Dawley rat skin 15 minutes after intravenous administration, [99mTc]/[125I] IAP ratio); assay type: ADME, organism-based, Zone of skin; conditions: in vivo, 0.25 h; how it was run: as §1
[12] = test system: Rattus norvegicus; assay: Biodistribution in Sprague-Dawley rat kidneys(2) 15 minutes after intravenous administration, [99mTc]/[125I] IAP ratio); assay type: ADME, organism-based, Kidney; conditions: in vivo, 0.25 h; how it was run: as §1
[13] = test system: Rattus norvegicus; assay: Biodistribution in Sprague-Dawley rat lungs(2) 15 minutes after intravenous administration, [99mTc]/[125I] IAP ratio); assay type: ADME, organism-based, Lung; conditions: in vivo, 0.25 h; how it was run: as §1
[14] = species: Homo sapiens; assay: The human serum protein binding activity was determined; assay type: functional
How it was run: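 Equilibrium dialysis: 0.4 mL pooled human serum against 0.4 mL 0.15 M phosphate buffer pH 7.4 containing 99mTc complex (~0.025 μCi), rotated 18 h at 37 °C. Both sides weighed and counted; percent free = buffer/serum radioactivity concentration ratio × 100. Membrane counted afterwards to check membrane binding.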

[15] = test system: Rattus norvegicus; assay: Biodistribution in Sprague-Dawley rat liver 15 minutes after intravenous administration, [99mTc]/[125I] IAP ratio); assay type: ADME, organism-based; conditions: in vivo, 0.25 h; how it was run: as §1
[16] = test system: Rattus norvegicus; assay: Biodistribution in Sprague-Dawley rat thyroid 15 minutes after intravenous administration, [99mTc]/[125I] IAP ratio); assay type: ADME, organism-based, Thyroid gland; conditions: in vivo, 0.25 h; how it was run: as §1
[17] = test system: Rattus norvegicus; assay: Biodistribution in Sprague-Dawley rat brain 15 minutes after intravenous administration, [99mTc]/[125I] IAP ratio); assay type: ADME, organism-based; conditions: in vivo, 0.25 h; how it was run: as §1
[18] = test system: Rattus norvegicus; assay: Biodistribution in Sprague-Dawley rat spleen 15 minutes after intravenous administration, [99mTc]/[125I] IAP ratio); assay type: ADME, organism-based; conditions: in vivo, 0.25 h; how it was run: as §1
[19] = test system: Rattus norvegicus; assay: Biodistribution in Sprague-Dawley rat muscle 2 minutes after intravenous administration, [99mTc]/[125I] IAP ratio); assay type: ADME, organism-based, Muscle tissue; conditions: in vivo; how it was run: as §1
[20] = test system: Rattus norvegicus; assay: Biodistribution in Sprague-Dawley rat stomach 15 minutes after intravenous administration, [99mTc]/[125I] IAP ratio); assay type: ADME, organism-based; conditions: in vivo, 0.25 h; how it was run: as §1
[21] = test system: Rattus norvegicus; assay: Biodistribution in Sprague-Dawley rat kidneys(2) 2 minutes after intravenous administration, [99mTc]/[125I] IAP ratio); assay type: ADME, organism-based, Kidney; conditions: in vivo; how it was run: as §1
[22] = test system: Rattus norvegicus; assay: Biodistribution in Sprague-Dawley rat small intestine 15 minutes after intravenous administration, [99mTc]/[125I] IAP ratio); assay type: ADME, organism-based; conditions: in vivo, 0.25 h; how it was run: as §1
[23] = test system: Rattus norvegicus; assay: Biodistribution in Sprague-Dawley rat brain 2 minutes after intravenous administration, [99mTc]/[125I] IAP ratio); assay type: ADME, organism-based; conditions: in vivo; how it was run: as §1
[24] = test system: Rattus norvegicus; assay: Biodistribution in Sprague-Dawley rat thyroid 2 minutes after intravenous administration, [99mTc]/[125I] IAP ratio); assay type: ADME, organism-based, Thyroid gland; conditions: in vivo; how it was run: as §1
[25] = test system: Rattus norvegicus; assay: Compound was evaluated for the biodistribution in Sprague-Dawley rats in muscle 15 minutes after intravenous administration, [99mTc]/[125I] IAP ratio); assay type: ADME, organism-based, Muscle tissue; conditions: in vivo, 0.25 h; how it was run: as §1
[26] = test system: Rattus norvegicus; assay: Biodistribution in Sprague-Dawley rat lungs(2) 2 minutes after intravenous administration, [99mTc]/[125I] IAP ratio); assay type: ADME, organism-based, Lung; conditions: in vivo; how it was run: as §1

Dose [1]: 1.08%
Dose [2]: 0.375%
Dose [3]: 8.84%
Dose [4]: 13.6%
Dose [5]: 2.23%
Partition coefficient [6]: 46.8
Dose [7]: 8.07%
Dose [8]: 5.09%
Dose [9]: 0.274%
Dose [10]: 21.7%
Dose [11]: 9.43%
Dose [12]: 2.47%
Dose [13]: 1.57%
Free [14]: 46.2%
Dose [15]: 22.7%
Dose [16]: 0.045%
Dose [17]: 0.288%
Dose [18]: 0.206%
Dose [19]: 9.19%
Dose [20]: 5.24%
Dose [21]: 3.57%
Dose [22]: 11.8%
Dose [23]: 1.28%
Dose [24]: 0.124%
Dose [25]: 18.5%
Dose [26]: 3.08%
Structure (SMILES): CC(C)(S)CNCC(CN)NCC(C)(C)S.Cl.Cl.Cl (stereo unspecified)
